Active and inactive are the calls of the source. No cut-off for these calls is given here.
Assays:
[1] = test system: MCF7; assay: Induction of apoptosis in human MCF7 cells assessed as necrotic cells at 5 uM after 24 hrs by Annexin V-FITC/propidium iodide staining-based flow cytometric analysis (reference value: 0.2%); type: functional
[2] = test system: MCF7; assay: Induction of apoptosis in human MCF7 cells assessed as late apoptotic cells at 10 uM after 24 hrs by Annexin V-FITC/propidium iodide staining-based flow cytometric analysis (reference value: 5.6%); type: functional
Procedure, shortened: (§1)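 Log-phase cells seeded in 6-well plates and treated after adhesion; incubated in cycles of 6 h on/6 h off up to 48 h. Collected after PBS washes and trypsin, resuspended in Ca2+-enriched binding buffer. Stained with annexin V (1 µg/mL) plus PI (0.5 µg/mL) 15 min in the dark at room temperature. 10,000 events, FL1 vs FL2. At least three repeats.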

[3] = test system: MCF7; assay: Induction of apoptosis in human MCF7 cells assessed as early apoptotic cells at 10 uM after 48 hrs by Annexin V-FITC/propidium iodide staining-based flow cytometric analysis (reference value: 9.1%); type: functional; procedure, shortened: as §1
[4] = test system: MCF7; assay: Induction of apoptosis in human MCF7 cells assessed as necrotic cells at 25 uM after 6 hrs by Annexin V-FITC/propidium iodide staining-based flow cytometric analysis (reference value: 0.5%); type: functional
[5] = test system: MCF7; assay: Induction of apoptosis in human MCF7 cells at 1 uM after 48 hrs by Annexin V-FITC/propidium iodide staining-based flow cytometric analysis; type: functional, cell-based
Procedure, shortened: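 Log-phase cells were seeded and treated after adhering, for 48 h in cycles of 6 h on and 6 h off. Cells were stained with annexin V (1 µg/mL) and PI (0.5 µg/mL) in Ca2+-enriched binding buffer for 15 min in the dark at room temperature. 10,000 events were read by flow cytometry (FL1 vs FL2). Apoptosis was the sum of early and late stages. At least three repeats.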

[6] = test system: MCF7; assay: Induction of apoptosis in human MCF7 cells assessed as late apoptotic cells at 1 uM after 24 hrs by Annexin V-FITC/propidium iodide staining-based flow cytometric analysis (reference value: 5.6%); type: functional; procedure, shortened: as §1
[7] = test system: MCF7; assay: Induction of apoptosis in human MCF7 cells assessed as late apoptotic cells at 2505 uM after 24 hrs by Annexin V-FITC/propidium iodide staining-based flow cytometric analysis (reference value: 5.6%); type: functional; procedure, shortened: as §1
[8] = test system: MCF7; assay: Induction of apoptosis in human MCF7 cells assessed as late apoptotic cells at 50 uM after 6 hrs by Annexin V-FITC/propidium iodide staining-based flow cytometric analysis (reference value: 4.7%); type: functional; procedure, shortened: as §1
[9] = test system: MCF7; assay: Induction of apoptosis in human MCF7 cells assessed as early apoptotic cells at 10 uM after 24 hrs by Annexin V-FITC/propidium iodide staining-based flow cytometric analysis (reference value: 2.1%); type: functional; procedure, shortened: as §1
[10] = test system: MCF7; assay: Induction of apoptosis in human MCF7 cells assessed as early apoptotic cells at 5 uM after 48 hrs by Annexin V-FITC/propidium iodide staining-based flow cytometric analysis (reference value: 9.1%); type: functional; procedure, shortened: as §1
[11] = test system: MCF7; assay: Antitumor activity against human MCF7 cells xenografted in BALB/c nude mouse assessed as inhibition of tumor growth at 40 mg/kg administered for a week; type: functional
Procedure, shortened: (§2)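 Male BALB/c nude mice, 4 weeks old, 15-20 g. Log-phase MCF-7 cells in DMEM, 0.1 mL of 1×10^6 cells/mL, injected subcutaneously into the hind leg. Calipers twice weekly; at about 90 mm3, groups of 5. Vehicle was isotonic saline plus 0.005% DMSO. Injected at 40 mg/kg for a week; tumour volume recorded daily.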

[12] = test system: MCF7; assay: Induction of apoptosis in human MCF7 cells assessed as necrotic cells at 25 uM after 24 hrs by Annexin V-FITC/propidium iodide staining-based flow cytometric analysis (reference value: 0.1%); type: functional
[13] = test system: MCF7; assay: Induction of apoptosis in human MCF7 cells assessed as early apoptotic cells at 1 uM after 48 hrs by Annexin V-FITC/propidium iodide staining-based flow cytometric analysis (reference value: 9.1%); type: functional; procedure, shortened: as §1
[14] = test system: MCF7; assay: Induction of apoptosis in human MCF7 cells assessed as early apoptotic cells at 5 uM after 6 hrs by Annexin V-FITC/propidium iodide staining-based flow cytometric analysis (reference value: 2%); type: functional; procedure, shortened: as §1
[15] = test system: MCF7; assay: Cell cycle arrest in human MCF7 cells assessed as accumulation of cells at G2/M phase at 10 uM up to 48 hrs by propidium iodide double staining based flow cytometric analysis; type: functional
[16] = test system: MCF7; assay: Induction of apoptosis in human MCF7 cells assessed as necrotic cells at 1 uM after 6 hrs by Annexin V-FITC/propidium iodide staining-based flow cytometric analysis (reference value: 0.5%); type: functional
[17] = test system: MCF7; assay: Induction of apoptosis in human MCF7 cells assessed as viable cells at 10 uM after 6 hrs by Annexin V-FITC/propidium iodide staining-based flow cytometric analysis (reference value: 92.8%); type: functional; conditions: MCF7, 6 h, read-out: Activity
[18] = test system: MCF7; assay: Induction of apoptosis in human MCF7 cells assessed as late apoptotic cells at 5 uM after 6 hrs by Annexin V-FITC/propidium iodide staining-based flow cytometric analysis (reference value: 4.7%); type: functional; procedure, shortened: as §1
[19] = test system: MCF7; assay: Induction of apoptosis in human MCF7 cells assessed as necrotic cells at 25 uM after 24 hrs by Annexin V-FITC/propidium iodide staining-based flow cytometric analysis (reference value: 0.2%); type: functional
[20] = test system: MCF7; assay: Induction of apoptosis in human MCF7 cells assessed as viable cells at 25 uM after 6 hrs by Annexin V-FITC/propidium iodide staining-based flow cytometric analysis (reference value: 92.8%); type: functional; conditions: MCF7, 6 h, read-out: Activity
[21] = test system: MCF7; assay: Induction of apoptosis in human MCF7 cells assessed as early apoptotic cells at 50 uM after 48 hrs by Annexin V-FITC/propidium iodide staining-based flow cytometric analysis (reference value: 9.1%); type: functional; procedure, shortened: as §1
[22] = test system: MCF7; assay: Induction of apoptosis in human MCF7 cells assessed as late apoptotic cells at 10 uM after 6 hrs by Annexin V-FITC/propidium iodide staining-based flow cytometric analysis (reference value: 4.7%); type: functional; procedure, shortened: as §1
[23] = test system: MCF7; assay: Induction of apoptosis in human MCF7 cells assessed as viable cells at 1 uM after 6 hrs by Annexin V-FITC/propidium iodide staining-based flow cytometric analysis (reference value: 92.8%); type: functional; conditions: MCF7, 6 h, read-out: Activity
[24] = test system: MCF7; assay: Induction of apoptosis in human MCF7 cells assessed as necrotic cells at 50 uM after 6 hrs by Annexin V-FITC/propidium iodide staining-based flow cytometric analysis (reference value: 0.5%); type: functional
[25] = test system: MCF7; assay: Induction of apoptosis in human MCF7 cells assessed as viable cells at 50 uM after 6 hrs by Annexin V-FITC/propidium iodide staining-based flow cytometric analysis (reference value: 92.8%); type: functional; conditions: MCF7, 6 h, read-out: Activity
[26] = test system: MCF7; assay: Induction of apoptosis in human MCF7 cells assessed as late apoptotic cells at 25 uM after 48 hrs by Annexin V-FITC/propidium iodide staining-based flow cytometric analysis (reference value: 2.8%); type: functional; procedure, shortened: as §1
[27] = test system: MCF7; assay: Antitumor activity against human MCF7 cells xenografted in BALB/c nude mouse assessed as tumor weight at 40 mg/kg administered for a week; type: functional; procedure, shortened: as §2
[28] = test system: MCF7; assay: Induction of apoptosis in human MCF7 cells assessed as early apoptotic cells at 5 uM after 24 hrs by Annexin V-FITC/propidium iodide staining-based flow cytometric analysis (reference value: 2.1%); type: functional; procedure, shortened: as §1
[29] = test system: MCF7; assay: Induction of apoptosis in human MCF7 cells assessed as necrotic cells at 1 uM after 24 hrs by Annexin V-FITC/propidium iodide staining-based flow cytometric analysis (reference value: 0.1%); type: functional

Work on `COc1cc([C@@H]2c3cc4c(cc3[C@@H](O[C@@H]3O[C@@H]5CO[C@@H](C)O[C@H]5[C@H](O)[C@H]3O)[C@H]3COC(=O)[C@H]23)OCO4)cc(OC)c1O` [ETOPOSIDE] yielded an Activity [1] of 0.6%, an Activity [2] of 11.5% and an Activity [3] of 60.5%. For the same compound, the Activity [4] was 0.8%, the Activity [5] was “inactive” and the Activity [6] was 6.8%. It also gave an Activity [7] of 12.7%, an Activity [8] of 4.6% and an Activity [9] of 13.8%. The Activity [10] was 62.1%, the inhibition in vivo at 40 mg/kg [11] was 43.2% and the Activity [12] was 1.6%. For the same compound, the Activity [13] was 14.8%, the Activity [14] was 2% and the Activity [15] was “Active”. For the same compound, the Activity [16] was 0.5%, the viability at 10 µM [17] was 87.7% and the Activity [18] was 7.6%. The Activity [19] was 0.8%, the viability at 25 µM [20] was 90.6% and the Activity [21] was 57%. The Activity [22] was 9.1%, the viability at 1 µM [23] was 90.8% and the Activity [24] was 0.8%. For the same compound, the viability at 50 µM [25] was 91.6%, the Activity [26] was 19.7% and the Activity [27] was 0.834 g. It also gave an Activity [28] of 6.7% and an Activity [29] of 0.2%.
